Test results from ChEMBL document CHEMBL4118021, “Studies of TAK1-centered polypharmacology with novel covalent TAK1 inhibitors” (Bioorg Med Chem, 2017).
The source made the active and inactive calls. The rule behind the calls is not given here.

What was measured:
[1] = molecular target: T1, Mitogen-activated protein kinase kinase kinase 7 (Homo sapiens) (UniProt O43318); details: 0.6 uM
T1 sequence (whole entry): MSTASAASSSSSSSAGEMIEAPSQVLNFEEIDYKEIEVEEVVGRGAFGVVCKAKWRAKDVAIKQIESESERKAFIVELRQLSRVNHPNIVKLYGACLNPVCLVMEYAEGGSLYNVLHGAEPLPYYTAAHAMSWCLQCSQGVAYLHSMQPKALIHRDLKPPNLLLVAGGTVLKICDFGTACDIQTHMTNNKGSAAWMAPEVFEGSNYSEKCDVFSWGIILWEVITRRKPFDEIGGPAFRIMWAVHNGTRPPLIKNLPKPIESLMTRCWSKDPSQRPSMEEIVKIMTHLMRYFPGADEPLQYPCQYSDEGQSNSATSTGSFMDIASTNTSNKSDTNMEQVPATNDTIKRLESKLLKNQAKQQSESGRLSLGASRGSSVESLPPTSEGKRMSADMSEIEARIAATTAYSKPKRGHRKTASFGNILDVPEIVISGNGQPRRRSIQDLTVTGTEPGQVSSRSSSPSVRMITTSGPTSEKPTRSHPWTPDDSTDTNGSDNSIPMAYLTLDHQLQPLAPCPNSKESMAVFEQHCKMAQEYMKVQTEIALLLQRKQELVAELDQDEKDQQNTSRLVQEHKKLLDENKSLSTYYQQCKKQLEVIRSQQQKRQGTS

[2] = molecular target: Mitogen-activated protein kinase 14 (Homo sapiens) (UniProt Q16539); assay: Inhibition of p38a in human SKCO1 cells at 1 uM after 4 hrs using biotin labeled QELNKTIWEVPER probe by mass-spectrometric analysis relative to control; type: cell-based
Method in brief: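 Live SK-CO-1 cells were treated at 1 μM for 4 h alongside DMSO controls, then lysed. Lysates were labelled with a lysine-reactive ATP or ADP-biotin probe, and probe-dependent peptide recovery was quantified by mass spectrometry. Inhibition (%) is relative to DMSO-treated cells.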

[3] = molecular target: Serine/threonine-protein kinase Nek4 (Homo sapiens) (UniProt P51957); assay: Inhibition of NEK4 in human SKCO1 cells at 1 uM after 4 hrs using biotin labeled DLKTQNVFLTR probe by mass-spectrometric analysis relative to control; type: cell-based
Method in brief: (§1)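 Live SK-CO-1 cells exposed to compound at 1 μM or DMSO for 4 h (KiNativ). Lysates then labeled with lysine-reactive ATP/ADP-biotin probe, and probe-labeled kinase peptides quantified by mass spectrometry. Percent inhibition of probe-dependent recovery calculated relative to DMSO-treated cells.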

[4] = molecular target: Serine/threonine-protein kinase Nek6 (Homo sapiens) (UniProt Q9HC98); assay: Inhibition of NEK6 in human SKCO1 cells at 1 uM after 4 hrs using biotin labeled DIKPANVFITATGVVK probe by mass-spectrometric analysis relative to control; type: cell-based
[5] = molecular target: DNA-dependent protein kinase catalytic subunit (Homo sapiens) (UniProt P78527); assay: Inhibition of DNAPK in human SKCO1 cells at 1 uM after 4 hrs using biotin labeled EHPFLVKGGEDLR probe by mass-spectrometric analysis relative to control; type: cell-based
BaF3 = assay: Antiproliferative activity against mouse BA/F3 cells harboring KRAS G12D mutant after 72 hrs in presence of IL-3 by CellTiter-Glo assay; type: functional, cell-based; details: BaF3, 72 h
[6] = molecular target: Mitogen-activated protein kinase kinase kinase 20 (Homo sapiens) (UniProt Q9NYL2); assay: Inhibition of ZAK in human SKCO1 cells at 1 uM after 4 hrs using biotin labeled WISQDKEVAVKK probe by mass-spectrometric analysis relative to control; type: cell-based
Method in brief: as §1

[7] = molecular target: eIF-2-alpha kinase GCN2 (Homo sapiens) (UniProt Q9P2K8); assay: Inhibition of GCN2 domain2 in human SKCO1 cells at 1 uM after 4 hrs using biotin labeled DLKPVNIFLDSDDHVK probe by mass-spectrometric analysis relative to control; type: cell-based
[8] = molecular target: Ribosomal protein S6 kinase alpha-4 (Homo sapiens) (UniProt O75676); assay: Inhibition of MSK2 domain1 in human SKCO1 cells at 1 uM after 4 hrs using biotin labeled DLKLENVLLDSEGHIVLTDFGLSK probe by mass-spectrometric analysis relative to control; type: cell-based
[9] = molecular target: Microtubule-associated serine/threonine-protein kinase 3 (Homo sapiens) (UniProt O60307); assay: Inhibition of MAST3 in human SKCO1 cells at 1 uM after 4 hrs using biotin labeled DLKPDNLLITSLGHIK probe by mass-spectrometric analysis relative to control; type: cell-based
[10] = molecular target: Dual specificity mitogen-activated protein kinase kinase 1 (Homo sapiens) (UniProt Q02750); assay: Inhibition of MAP2K1 in human SKCO1 cells at 1 uM after 4 hrs using biotin labeled DVKPSNILVNSR probe by mass-spectrometric analysis relative to control; type: cell-based
Method in brief: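 Live SK-CO-1 cells treated 4 h at 1 μM (DMSO control); cells lysed and lysates labeled with lysine-reactive ATP/ADP-biotin probe (KiNativ); probe-labeled kinase peptides quantified by mass spectrometry; inhibition expressed as percent reduction in probe-dependent recovery versus DMSO-treated cells.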

[11] = molecular target: Cyclin-dependent kinase 17 (Homo sapiens) (UniProt Q00537); assay: Inhibition of PCTAIRE2 in human SKCO1 cells at 1 uM after 4 hrs using biotin labeled SKLTENLVALKEIR probe by mass-spectrometric analysis relative to control; type: cell-based
Method in brief: as §1

[12] = molecular target: Serine/threonine-protein kinase/endoribonuclease IRE2 (Homo sapiens) (UniProt Q76MJ5); assay: Inhibition of IRE2 in human SKCO1 cells at 1 uM after 4 hrs using biotin labeled DLKPGNILITGPDSQGLGR probe by mass-spectrometric analysis relative to control; type: cell-based
[13] = molecular target: Inhibitor of nuclear factor kappa-B kinase subunit alpha (Homo sapiens) (UniProt O15111); assay: Inhibition of IKKa in human SKCO1 cells at 1 uM after 4 hrs using biotin labeled DLKPENIVLQDVGGK probe by mass-spectrometric analysis relative to control; type: cell-based
[14] = molecular target: Mitogen-activated protein kinase 9 (Homo sapiens) (UniProt P45984); assay: Inhibition of JNK2 in human SKCO1 cells at 1 uM after 4 hrs using biotin labeled DLKPSNIVVK probe by mass-spectrometric analysis relative to control; type: cell-based
[15] = molecular target: Tyrosine-protein kinase SYK (Homo sapiens) (UniProt P43405); assay: Inhibition of SYK in human SKCO1 cells at 1 uM after 4 hrs using biotin labeled ISDFGLSKALR probe by mass-spectrometric analysis relative to control; type: cell-based
Method in brief: as §1

Sequence of DNA-dependent protein kinase catalytic subunit (Homo sapiens) (P78527 whole entry): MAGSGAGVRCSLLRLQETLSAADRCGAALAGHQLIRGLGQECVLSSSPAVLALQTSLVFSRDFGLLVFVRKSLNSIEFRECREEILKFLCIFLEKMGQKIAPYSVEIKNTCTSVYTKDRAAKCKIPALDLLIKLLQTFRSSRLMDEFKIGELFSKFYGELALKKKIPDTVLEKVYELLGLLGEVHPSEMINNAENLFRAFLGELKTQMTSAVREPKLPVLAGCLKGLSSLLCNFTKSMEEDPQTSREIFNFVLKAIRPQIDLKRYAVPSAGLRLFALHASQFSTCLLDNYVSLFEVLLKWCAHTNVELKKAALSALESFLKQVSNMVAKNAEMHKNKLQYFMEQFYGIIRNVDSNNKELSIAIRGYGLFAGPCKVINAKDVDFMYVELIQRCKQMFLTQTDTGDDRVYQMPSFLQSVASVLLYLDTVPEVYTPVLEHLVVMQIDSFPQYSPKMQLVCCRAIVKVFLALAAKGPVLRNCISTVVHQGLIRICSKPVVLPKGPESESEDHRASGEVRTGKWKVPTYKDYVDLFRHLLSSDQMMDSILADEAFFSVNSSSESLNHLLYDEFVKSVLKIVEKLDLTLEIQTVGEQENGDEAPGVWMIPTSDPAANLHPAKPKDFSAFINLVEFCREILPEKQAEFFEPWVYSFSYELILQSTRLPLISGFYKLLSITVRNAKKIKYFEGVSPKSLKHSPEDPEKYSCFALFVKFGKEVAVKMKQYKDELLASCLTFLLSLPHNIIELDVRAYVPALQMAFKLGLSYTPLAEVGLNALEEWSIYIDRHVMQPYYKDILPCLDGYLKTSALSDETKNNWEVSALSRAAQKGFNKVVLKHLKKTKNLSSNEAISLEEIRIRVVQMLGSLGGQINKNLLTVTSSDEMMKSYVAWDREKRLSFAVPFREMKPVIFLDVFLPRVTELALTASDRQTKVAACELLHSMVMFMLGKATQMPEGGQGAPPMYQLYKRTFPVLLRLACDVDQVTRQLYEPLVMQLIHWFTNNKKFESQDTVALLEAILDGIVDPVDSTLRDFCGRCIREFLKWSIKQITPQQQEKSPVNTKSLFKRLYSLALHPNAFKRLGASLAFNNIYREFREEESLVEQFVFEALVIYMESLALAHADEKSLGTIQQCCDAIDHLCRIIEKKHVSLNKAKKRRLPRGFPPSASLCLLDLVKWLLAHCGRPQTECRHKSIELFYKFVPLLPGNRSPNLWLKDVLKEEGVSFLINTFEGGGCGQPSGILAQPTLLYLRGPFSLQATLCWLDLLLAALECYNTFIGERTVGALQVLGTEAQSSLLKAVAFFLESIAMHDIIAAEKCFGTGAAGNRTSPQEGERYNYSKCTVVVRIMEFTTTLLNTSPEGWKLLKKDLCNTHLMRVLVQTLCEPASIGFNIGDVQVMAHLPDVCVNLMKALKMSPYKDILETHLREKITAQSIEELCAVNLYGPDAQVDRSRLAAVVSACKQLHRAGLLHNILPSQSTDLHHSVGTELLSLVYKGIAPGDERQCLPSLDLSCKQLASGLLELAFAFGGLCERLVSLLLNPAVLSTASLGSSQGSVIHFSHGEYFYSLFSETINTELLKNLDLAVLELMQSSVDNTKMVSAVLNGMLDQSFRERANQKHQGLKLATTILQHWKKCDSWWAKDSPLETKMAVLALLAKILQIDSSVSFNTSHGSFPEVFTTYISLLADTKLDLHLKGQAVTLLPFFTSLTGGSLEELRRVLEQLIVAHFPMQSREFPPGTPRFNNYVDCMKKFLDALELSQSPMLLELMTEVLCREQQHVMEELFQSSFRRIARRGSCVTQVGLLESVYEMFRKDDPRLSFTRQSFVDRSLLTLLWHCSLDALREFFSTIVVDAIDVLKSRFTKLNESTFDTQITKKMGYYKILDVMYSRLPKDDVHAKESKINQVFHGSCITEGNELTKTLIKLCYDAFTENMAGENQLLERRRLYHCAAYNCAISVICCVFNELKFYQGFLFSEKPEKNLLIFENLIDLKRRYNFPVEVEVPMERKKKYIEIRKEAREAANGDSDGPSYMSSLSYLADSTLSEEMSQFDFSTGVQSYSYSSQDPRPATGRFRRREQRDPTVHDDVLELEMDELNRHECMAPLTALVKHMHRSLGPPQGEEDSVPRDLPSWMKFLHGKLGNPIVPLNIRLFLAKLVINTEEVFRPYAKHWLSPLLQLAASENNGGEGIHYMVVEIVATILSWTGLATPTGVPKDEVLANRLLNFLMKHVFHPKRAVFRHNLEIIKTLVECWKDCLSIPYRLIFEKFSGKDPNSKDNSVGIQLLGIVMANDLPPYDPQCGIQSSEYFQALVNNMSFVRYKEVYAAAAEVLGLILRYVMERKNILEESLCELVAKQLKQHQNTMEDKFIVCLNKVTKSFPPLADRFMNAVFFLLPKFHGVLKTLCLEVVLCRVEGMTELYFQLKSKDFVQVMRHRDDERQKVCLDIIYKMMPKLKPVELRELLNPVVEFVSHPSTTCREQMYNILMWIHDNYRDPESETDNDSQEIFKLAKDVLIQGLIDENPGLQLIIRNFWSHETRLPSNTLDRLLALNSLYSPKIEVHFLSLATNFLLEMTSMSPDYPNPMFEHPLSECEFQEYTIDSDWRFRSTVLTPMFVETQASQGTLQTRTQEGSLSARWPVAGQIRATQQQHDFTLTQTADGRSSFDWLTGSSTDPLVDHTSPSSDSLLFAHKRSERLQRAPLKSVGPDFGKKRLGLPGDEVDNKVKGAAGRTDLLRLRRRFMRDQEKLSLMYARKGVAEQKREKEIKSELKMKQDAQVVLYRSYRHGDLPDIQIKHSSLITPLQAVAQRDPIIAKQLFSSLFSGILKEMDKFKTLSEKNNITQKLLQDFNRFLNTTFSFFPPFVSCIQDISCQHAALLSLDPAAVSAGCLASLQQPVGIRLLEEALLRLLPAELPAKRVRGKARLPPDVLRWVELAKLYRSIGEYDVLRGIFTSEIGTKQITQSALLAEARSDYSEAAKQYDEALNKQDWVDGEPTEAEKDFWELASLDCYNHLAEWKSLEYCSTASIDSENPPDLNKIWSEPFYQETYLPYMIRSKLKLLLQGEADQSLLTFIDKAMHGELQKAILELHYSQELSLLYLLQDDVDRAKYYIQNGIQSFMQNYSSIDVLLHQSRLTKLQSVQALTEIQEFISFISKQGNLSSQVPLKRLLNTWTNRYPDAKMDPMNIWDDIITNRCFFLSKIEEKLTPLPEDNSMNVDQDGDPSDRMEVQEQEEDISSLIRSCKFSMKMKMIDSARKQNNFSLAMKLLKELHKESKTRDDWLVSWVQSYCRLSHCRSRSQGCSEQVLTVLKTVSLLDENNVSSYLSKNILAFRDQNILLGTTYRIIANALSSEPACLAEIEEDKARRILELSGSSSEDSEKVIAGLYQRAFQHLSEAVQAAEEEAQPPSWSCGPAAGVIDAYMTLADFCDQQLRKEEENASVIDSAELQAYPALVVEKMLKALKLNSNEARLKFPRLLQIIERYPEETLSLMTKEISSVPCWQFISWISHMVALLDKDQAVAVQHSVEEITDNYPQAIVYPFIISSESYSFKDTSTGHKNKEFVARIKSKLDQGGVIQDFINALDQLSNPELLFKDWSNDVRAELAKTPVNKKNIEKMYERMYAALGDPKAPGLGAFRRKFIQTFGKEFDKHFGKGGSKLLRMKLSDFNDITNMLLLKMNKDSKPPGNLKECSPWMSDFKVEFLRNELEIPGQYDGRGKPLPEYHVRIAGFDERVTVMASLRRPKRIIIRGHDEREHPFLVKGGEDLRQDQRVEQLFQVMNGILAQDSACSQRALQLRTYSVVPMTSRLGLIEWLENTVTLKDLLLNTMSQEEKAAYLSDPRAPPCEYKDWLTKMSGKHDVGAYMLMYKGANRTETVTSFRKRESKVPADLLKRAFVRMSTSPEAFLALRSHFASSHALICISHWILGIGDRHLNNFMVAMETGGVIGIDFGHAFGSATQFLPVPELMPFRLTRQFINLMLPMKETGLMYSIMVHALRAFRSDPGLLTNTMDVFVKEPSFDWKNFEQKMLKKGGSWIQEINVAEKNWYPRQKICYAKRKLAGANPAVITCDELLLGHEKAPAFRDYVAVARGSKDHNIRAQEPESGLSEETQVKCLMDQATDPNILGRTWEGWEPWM
Sequence of Ribosomal protein S6 kinase alpha-4 (Homo sapiens) (O75676 whole entry, looked up, the tested form may be a part): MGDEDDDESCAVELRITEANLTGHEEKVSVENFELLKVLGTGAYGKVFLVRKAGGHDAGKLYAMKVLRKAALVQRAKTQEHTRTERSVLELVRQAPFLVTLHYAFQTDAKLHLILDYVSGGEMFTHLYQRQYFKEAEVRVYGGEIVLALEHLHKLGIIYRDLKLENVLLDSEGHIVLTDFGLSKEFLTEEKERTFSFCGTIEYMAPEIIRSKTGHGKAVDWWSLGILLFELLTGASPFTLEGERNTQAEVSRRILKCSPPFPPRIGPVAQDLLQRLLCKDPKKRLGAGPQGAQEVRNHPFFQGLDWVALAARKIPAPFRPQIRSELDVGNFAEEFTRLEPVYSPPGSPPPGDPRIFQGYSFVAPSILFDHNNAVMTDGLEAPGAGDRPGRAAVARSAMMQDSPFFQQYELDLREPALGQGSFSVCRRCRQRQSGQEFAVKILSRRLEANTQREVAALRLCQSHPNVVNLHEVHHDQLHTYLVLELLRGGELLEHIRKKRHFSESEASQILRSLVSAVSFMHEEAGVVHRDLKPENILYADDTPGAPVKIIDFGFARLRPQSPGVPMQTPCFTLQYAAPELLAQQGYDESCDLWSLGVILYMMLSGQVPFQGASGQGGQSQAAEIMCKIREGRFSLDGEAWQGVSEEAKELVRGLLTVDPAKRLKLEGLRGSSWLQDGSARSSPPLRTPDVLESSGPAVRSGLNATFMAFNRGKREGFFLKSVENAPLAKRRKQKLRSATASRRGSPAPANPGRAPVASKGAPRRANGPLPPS

## COc1cc(O)c2c(c1)/C=C/C[C@H](O)[C@H](O)C(=O)/C=C\C[C@H](C)OC2=O
[1]
  inhibition: Active
[2]
  inhibition: 10.2%
[3]
  inhibition: 18.9%
[4]
  inhibition: 4.9%
[5]
  inhibition: 21.7%
BaF3
  IC50: 12 nM
[6]
  inhibition: 87.5%
[7]
  inhibition: -6.1%
[8]
  inhibition: 39.8%
[9]
  inhibition: 39.2%
[10]
  inhibition: 95%
[11]
  inhibition: 21.2%
[12]
  inhibition: 21.4%

## C=CC(=O)Nc1ccccc1Oc1nc(Nc2cnn(CCOC)c2)ncc1Cl
[2]
  inhibition: 12.7%
[3]
  inhibition: 15.1%
[4]
  inhibition: -0.4%
[5]
  inhibition: 16.2%
BaF3
  IC50: 302 nM
[6]
  inhibition: -9.2%
[7]
  inhibition: 1.2%
[13]
  inhibition: 8.1%
[8]
  inhibition: 10.4%
[9]
  inhibition: 30.6%
[10]
  inhibition: 7.9%
[11]
  inhibition: 21.9%
[14]
  inhibition: 0.8%
[15]
  inhibition: -0.4%

## C=CC(=O)Nc1ccccc1Nc1nc(Nc2ccc(N3CCN(C)CC3)cc2)ncc1Cl
[1]
  inhibition: Active
[3]
  inhibition: 23.8%
[5]
  inhibition: 0.5%
[6]
  inhibition: 26%
[7]
  inhibition: 14.6%
[13]
  inhibition: 4.9%
[8]
  inhibition: 24.5%
[9]
  inhibition: 13.2%
[11]
  inhibition: 3.7%
[14]
  inhibition: 70%
[12]
  inhibition: 6.9%
[15]
  inhibition: -1.2%
